Eight compounds from ChEMBL document CHEMBL3808312, “Bioactive Constituents of Glycyrrhiza uralensis (Licorice): Discovery of the Effective Components of a Traditional Herbal Medicine” (J Nat Prod, 2016) can be followed below.

Calls of active or inactive are those of the source. No cut-off for these calls is given here.

For data set [1], the target named is T1, Acetylcholinesterase (Homo sapiens, UniProt P22303). The data set is described as follows: Inhibition AChE (unknown origin) using ATCI as substrate assessed as hydrolysis of ATCI after 10 mins measured every 1 min for 10 times.
For another data set, the system named is MDCK. The data set is described as follows: Cytotoxicity against MDCK cells after 36 hrs. Type of data set: cell-based, Canis lupus familiaris. Conditions: dog.
The test system of data set [2] is HepG2. Nature of the data set: Cytotoxicity against human HepG2 cells assessed as reduction in cell viability after 24 hrs by MTS assay. Format: functional, cell-based. Particulars: HepG2, 24 h. In short, it runs like this:
(§1)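 Cells seeded at 5 × 10^3/well and cultured overnight, then exposed to compounds for 24 h. Viability read by MTS. Media: SW480 in RPMI1640, A549 in DMEM, MCF7 in MEM. […] Irinotecan positive control.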
A general note: Formazan colour is commonly taken as a measure of viable cells.

Data set [3] deals with SW480. Nature of the data set: Cytotoxicity against human SW480 cells assessed as reduction in cell viability after 24 hrs by MTS assay. Format: functional, cell-based. Conditions: SW480, 24 h. The gist of the method:
as §1

For data set [4], the target named is T2, Tyrosine-protein phosphatase non-receptor type 1 (Homo sapiens) (UniProt P18031).
T2 sequence (whole entry): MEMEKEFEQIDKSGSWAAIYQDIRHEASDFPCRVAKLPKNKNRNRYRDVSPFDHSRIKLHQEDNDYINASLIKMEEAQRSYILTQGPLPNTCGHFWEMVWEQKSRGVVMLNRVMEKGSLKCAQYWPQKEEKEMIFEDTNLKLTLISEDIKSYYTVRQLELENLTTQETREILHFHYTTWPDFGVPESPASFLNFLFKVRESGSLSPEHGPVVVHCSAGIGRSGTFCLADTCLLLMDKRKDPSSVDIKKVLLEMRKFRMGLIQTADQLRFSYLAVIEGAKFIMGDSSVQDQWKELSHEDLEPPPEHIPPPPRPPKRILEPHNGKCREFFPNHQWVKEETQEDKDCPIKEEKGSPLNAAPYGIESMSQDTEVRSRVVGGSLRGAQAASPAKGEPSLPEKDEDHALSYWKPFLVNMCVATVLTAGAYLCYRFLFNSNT
The data set is described as follows: Inhibition of recombinant human PTP1B assessed as hydrolysis of p-nitrophenyl phosphate at 25 uM after 30 mins relative to control.

For data set [5], the target named is T1, Acetylcholinesterase. The data set is described as follows: Inhibition AChE (unknown origin) using ATCI as substrate assessed as hydrolysis of ATCI at 25 uM measured every 1 min for 10 times. In short, it runs like this:
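Commercial AChE (added as 0.025 U/mL solution) in Tris-HCl (30 mM, pH 8.0) with DTNB (added as 0.26 mM) and ATCI substrate (added as 0.2 mM); 200 μL mixture at room temperature. Thiocholine release read at 405 nm every min, 10 reads; linear slope taken as rate. Screening at 25 μM; galanthamine positive control.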

Data set [6] deals with A549. The data set is described as follows: Cytotoxicity against human A549 cells assessed as reduction in cell viability after 24 hrs by MTS assay. Type of data set: functional, cell-based. Conditions: A549, 24 h. In short, it runs like this: as §1
Data set [7] concerns MCF7. Nature of the data set: Cytotoxicity against human MCF7 cells assessed as reduction in cell viability after 24 hrs by MTS assay. Format: functional, cell-based. Particulars: MCF7, 24 h. In short, it runs like this:
as §1

Data set [8] deals with T2, Tyrosine-protein phosphatase non-receptor type 1 (Homo sapiens). Conditions: 5 uM.
In data set [9] the target is T3, Tyrosinase (Homo sapiens) (UniProt P14679).
T3 sequence (whole entry): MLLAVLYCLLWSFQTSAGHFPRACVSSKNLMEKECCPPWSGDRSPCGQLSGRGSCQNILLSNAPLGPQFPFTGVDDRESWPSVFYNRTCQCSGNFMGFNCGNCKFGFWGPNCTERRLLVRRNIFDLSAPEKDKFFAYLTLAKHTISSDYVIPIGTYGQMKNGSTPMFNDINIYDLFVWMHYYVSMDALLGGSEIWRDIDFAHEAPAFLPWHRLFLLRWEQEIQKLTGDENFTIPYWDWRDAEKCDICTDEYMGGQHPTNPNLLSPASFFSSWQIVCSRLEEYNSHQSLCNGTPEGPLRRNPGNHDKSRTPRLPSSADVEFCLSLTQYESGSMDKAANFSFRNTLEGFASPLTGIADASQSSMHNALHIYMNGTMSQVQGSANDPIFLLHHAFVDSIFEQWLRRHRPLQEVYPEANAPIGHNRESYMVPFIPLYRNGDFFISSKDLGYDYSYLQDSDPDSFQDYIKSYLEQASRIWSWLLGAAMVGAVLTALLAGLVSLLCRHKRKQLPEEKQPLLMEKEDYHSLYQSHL
Nature of the data set: Inhibition of tyrosinase (unknown origin) using L-tyrosine as substrate assessed as oxidation of L-tyrosine at 20 uM after 15 mins. The gist of the method: (§2)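 Tyrosinase at 333 U/mL (stock) in 45 mM sodium phosphate, pH 6.6, with 2 mM L-tyrosine (stock). Incubated 37 °C for 15 min; oxidation read at 492 nm. Screened at 20 μM; dose-response for IC50. Glyasperin C positive control.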

The test system of data set [10] is RAW264.7. The data set is described as follows: Antiinflammatory activity in mouse RAW264.7 cells assessed as inhibition of LPS-induced nitric oxide production at 10 uM after 24 hrs by Griess assay. Format: functional. Particulars: RAW264.7, 24 h. The gist of the method: (§3)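 RAW264.7 cells plated at 1.2 × 10^5/well in RPMI1640 and co-treated with compound and 1 μg/mL LPS for 24 h. Nitrite in medium read with Griess reagent (sulfanilamide/naphthylethylenediamine, phosphoric acid) after 15 min at 37 °C, absorbance 540 nm. […] Curcumin positive control.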
(Nitrite, measured by Griess reagent, commonly stands in for NO production.)

The target in data set [11] is T4, Nuclear factor erythroid 2-related factor 2 (Homo sapiens) (UniProt Q16236).
T4 sequence (whole entry): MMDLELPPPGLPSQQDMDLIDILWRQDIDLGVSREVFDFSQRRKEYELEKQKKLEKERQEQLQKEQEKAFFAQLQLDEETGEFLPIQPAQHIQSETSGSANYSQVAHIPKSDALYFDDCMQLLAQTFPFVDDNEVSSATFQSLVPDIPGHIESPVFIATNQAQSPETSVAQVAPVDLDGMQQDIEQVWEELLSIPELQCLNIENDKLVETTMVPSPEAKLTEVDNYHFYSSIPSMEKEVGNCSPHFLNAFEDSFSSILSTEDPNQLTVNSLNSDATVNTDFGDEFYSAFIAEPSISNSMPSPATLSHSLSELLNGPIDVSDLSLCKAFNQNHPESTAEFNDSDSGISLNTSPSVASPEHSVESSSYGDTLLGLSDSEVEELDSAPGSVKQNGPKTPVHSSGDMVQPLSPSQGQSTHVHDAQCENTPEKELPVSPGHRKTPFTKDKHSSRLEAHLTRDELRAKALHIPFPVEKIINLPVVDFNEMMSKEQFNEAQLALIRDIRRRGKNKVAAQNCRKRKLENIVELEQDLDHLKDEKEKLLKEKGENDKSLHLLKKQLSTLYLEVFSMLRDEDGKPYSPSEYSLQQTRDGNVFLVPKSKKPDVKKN
Nature of the data set: Activation of NRF2 transcription in human HepG2C8 cells at 10 uM after 6 hrs by luciferase reporter gene assay relative to control. Type of data set: cell-based. The gist of the method: (§4)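 Luciferase reporter in HepG2C8 cells, which are HepG2 stably transfected with an Nrf2 luciferase reporter and grown in MEM. Screened at 10 μM, with dose-response over 2.5−40 μM. Activity expressed as fold of control. tBHQ positive control.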

In the next data set the test system is Influenza A virus. Nature of the data set: Antiviral activity against Influenza A virus A/WSN/33(H1N1) infected in MDCK cells at 100 uM preincubated with virus for 15 mins followed by cells addition measured at 36 hrs post infection. Type of data set: functional, A/WSN/1933(H1N1). The gist of the method: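 MDCK canine kidney cells grown in DMEM and infected with influenza A/WSN/33 (H1N1). Compounds screened at 100 μM. Oseltamivir phosphate served as the positive control.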

In data set [12] the test system is RAW264.7. The data set is described as follows: Antiinflammatory activity in mouse RAW264.7 cells assessed as inhibition of LPS-induced nitric oxide production after 24 hrs by Griess assay. Format: functional, cell-based. Conditions: RAW264.7, 24 h. In short, it runs like this:
as §3

Data set [13] deals with MCF7. The data set is described as follows: Cytotoxicity against human MCF7 cells assessed as reduction in cell viability at 10 uM after 24 hrs by MTS assay. Type of data set: functional. In short, it runs like this: (§5)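 Cells seeded at 5 × 10^3/well and cultured overnight, then exposed to compounds for 24 h. Viability read by MTS. Media: SW480 in RPMI1640, A549 in DMEM, MCF7 in MEM. Irinotecan positive control.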

Data set [14] deals with HepG2. The data set is described as follows: Cytotoxicity against human HepG2 cells assessed as reduction in cell viability at 10 uM after 24 hrs by MTS assay. Format: functional.
Another data set addresses T5, Tyrosinase (Homo sapiens, UniProt P14679).
T5 sequence (P14679 whole entry): T3 sequence (whole entry)
Nature of the data set: Inhibition of tyrosinase (unknown origin) using L-tyrosine as substrate assessed as oxidation of L-tyrosine after 15 mins. The gist of the method: as §2

For data set [15], the system named is SW480. Nature of the data set: Cytotoxicity against human SW480 cells assessed as reduction in cell viability at 10 uM after 24 hrs by MTS assay. Format: functional. In short, it runs like this: as §5
Data set [16] deals with A549. The data set is described as follows: Cytotoxicity against human A549 cells assessed as reduction in cell viability at 10 uM after 24 hrs by MTS assay. Type of data set: functional. In short, it runs like this:
as §5

Data set [17] relates to RAW264.7. Nature of the data set: Antiinflammatory activity in mouse RAW264.7 cells assessed as inhibition of LPS-induced nitric oxide production at 20 uM after 24 hrs by Griess assay. Type of data set: functional. Particulars: RAW264.7, 24 h. The gist of the method: as §3
In data set [18] the target is T6, Tyrosine-protein phosphatase non-receptor type 1 (Homo sapiens, UniProt P18031).
T6 sequence (P18031 whole entry): T2 sequence (whole entry)
The data set is described as follows: Inhibition of recombinant human PTP1B assessed as hydrolysis of p-nitrophenyl phosphate.

Data set [19] concerns the target T4, Nuclear factor erythroid 2-related factor 2 (Homo sapiens). The data set is described as follows: Inhibition of NRF2 transcription in human HepG2C8 cells at 10 uM after 6 hrs by luciferase reporter gene assay relative to control. Type of data set: cell-based. In short, it runs like this: as §4
A general note: A reporter such as luciferase makes a cellular process visible.

T1 sequence (P22303 whole entry): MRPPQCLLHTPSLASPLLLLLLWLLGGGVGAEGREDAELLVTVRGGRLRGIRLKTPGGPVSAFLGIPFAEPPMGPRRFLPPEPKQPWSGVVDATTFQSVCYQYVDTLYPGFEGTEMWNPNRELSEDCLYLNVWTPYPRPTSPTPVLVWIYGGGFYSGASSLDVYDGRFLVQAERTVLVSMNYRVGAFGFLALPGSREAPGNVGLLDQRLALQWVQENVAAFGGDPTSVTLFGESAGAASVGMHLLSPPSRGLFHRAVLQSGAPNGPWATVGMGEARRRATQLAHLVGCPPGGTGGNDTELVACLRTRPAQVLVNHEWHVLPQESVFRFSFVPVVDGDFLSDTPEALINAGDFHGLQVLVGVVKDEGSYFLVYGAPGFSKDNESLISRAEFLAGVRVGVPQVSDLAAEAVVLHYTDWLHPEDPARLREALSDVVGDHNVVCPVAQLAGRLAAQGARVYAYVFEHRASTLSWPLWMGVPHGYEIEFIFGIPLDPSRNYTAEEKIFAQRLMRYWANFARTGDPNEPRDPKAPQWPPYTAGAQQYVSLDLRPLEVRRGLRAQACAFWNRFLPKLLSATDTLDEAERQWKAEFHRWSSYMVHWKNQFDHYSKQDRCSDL

`COc1c(CC=C(C)C)c(O)cc2c1C[C@H](c1ccc(O)c(CC=C(C)C)c1O)CO2` [LICORICIDIN]: the IC50 (in general, the midpoint of a concentration-inhibition curve) at Acetylcholinesterase [1] is 15.5 µM; with HepG2 [2], 0.3 µM; in the data set with SW480 [3] it was 7.1 µM; in the data set with A549 [6], 6.9 µM; with MCF7 [7] it was 5.2 µM. For the same compound, in the data set with MDCK, the Activity result is reported as “Toxic”. Moreover, the inhibition – broadly, the change of the read-out against control, counted positive when it falls – in data set [4] was more than 95%; on Acetylcholinesterase [5] it was 82%.

Take `C[C@H]1[C@H](C)CC[C@]2(C(=O)O)CC[C@]3(C)C(=CC[C@@H]4[C@@]5(C)CC[C@H](O)C(C)(C)[C@@H]5CC[C@]43C)[C@H]12`: in data set [8], the inhibition was 45%.

As for `COc1cc2occ(-c3ccc(O)cc3O)c(=O)c2c(O)c1CC=C(C)C`, the IC50 at Acetylcholinesterase [1] came out at 9.9 µM. Also, the inhibition at Acetylcholinesterase [5] was found to be 83%.

`COc1c2c(cc(O)c1CC=C(C)C)OCC(c1ccc(O)cc1O)=C2`: the inhibition entry in data set [9] was “inactive”. Also, the inhibition at 10 µM in the data set with RAW264.7 [10] is more than 50%. The fold change (FC) in [11] turned out to be 4.7. Further, in the data set with Influenza A virus, the Activity was more than 30%. Moreover, in the data set with RAW264.7 [12], the IC50 came to 8.1 µM.

For `COc1cc2c(c(OC)c1CC=C(C)C)C[C@H](c1ccc(O)cc1O)CO2` [GLYASPERIN D], the inhibition in data set [9] was more than 95%. Further, the IC50 in the data set on HepG2 [2] stood at 3.8 µM; with SW480 [3], 7.2 µM; on Tyrosinase, 0.154 µM; in the data set with A549 [6], 12.9 µM; in the data set with MCF7 [7], 6.7 µM. Moreover, the Activity was found to be 98% in the data set with MCF7 [13], 99% in the data set on HepG2 [14], 78% in the data set with SW480 [15] and 25% in the data set on A549 [16].

Take `COc1cc(/C=C/C(=O)CC(=O)/C=C/c2ccc(O)c(OC)c2)ccc1O` [CURCUMIN]: the inhibition at 10 µM in the data set with RAW264.7 [10] came to 12%. The inhibition at 20 µM in the data set on RAW264.7 [17] amounted to 53%. The IC50 with RAW264.7 [12] stood at 19.1 µM.

Take `CC(C)=CCc1cc(-c2coc3cc(O)c(CC=C(C)C)c(O)c3c2=O)cc(O)c1O`: the Activity result in the data set with MDCK was “Toxic”. Moreover, the IC50 came out at 3 µM in data set [18]; 4.4 µM with HepG2 [2]; 6.5 µM with SW480 [3]; 6.4 µM with A549 [6]; 6.6 µM in the data set on MCF7 [7]. The inhibition in data set [4] is more than 95%.

The compound `COc1c2c(cc3c1CCC(C)(C)O3)OC[C@@H](c1ccc(O)c(CCC(C)(C)O)c1O)C2` displayed an inhibition in [19] of 76%.
